In ChEMBL document CHEMBL4033712, “Synthesis and biological evaluation of new C-12(α/β)-(N-) sulfamoyl-phenylamino-14-deoxy-andrographolide derivatives as potent anti-cancer agents” (Bioorg Med Chem Lett, 2017):

Experiments:
Format in all cases: functional
SNB-75 = assay: Growth inhibition of human SNB75 cells incubated for 48 hrs by sulforhodamine B assay; conditions: SNB-75, 48 h
Procedure, shortened: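 NCI 60 human tumour cell line panel, five-dose study at 0.01, 0.1, 1, 10 and 100 µM, 48 h incubation. Sulforhodamine B protein-binding dye end point. GI50 (50% decrease in net cell growth), TGI (total growth inhibition) and LC50 (net 50% loss of initial cells) read from log concentration versus % growth inhibition curves.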

LOX IMVI [1] = assay: Growth inhibition of human LOXIMVI cells incubated for 48 hrs by sulforhodamine B assay
Procedure, shortened: (§1)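 NCI-60 five-dose screen at 0.01, 0.1, 1, 10 and 100 µM, 48 h incubation, sulforhodamine B end point. GI50 (50% decrease in net growth), TGI (total growth inhibition) and LC50 (net 50% loss of initial cells) taken from log concentration versus % growth inhibition curves.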

OVCAR-8 = assay: Growth inhibition of human OVCAR8 cells incubated for 48 hrs by sulforhodamine B assay; conditions: OVCAR-8, 48 h; procedure, shortened: as §1
K562 = assay: Anticancer activity against human K562 cells assessed as cell growth at 10 uM after 48 hrs by sulforhodamine B assay relative to control; conditions: K562, 48 h, read-out: Activity
Procedure, shortened: (§2)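 Single-dose NCI-60 panel screen: compound added at 10 µM and the culture incubated 48 h. The end point was read by protein staining with sulforhodamine B. The value is percent growth of treated cells relative to untreated control cells, reported as a mean graph across the panel.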

RPMI-8226 = assay: Anticancer activity against human RPMI8226 cells assessed as cell growth at 10 uM after 48 hrs by sulforhodamine B assay relative to control; conditions: RPMI-8226, 48 h, read-out: Activity; procedure, shortened: as §2
HOP-62 = assay: Anticancer activity against human HOP62 cells assessed as cell growth at 10 uM after 48 hrs by sulforhodamine B assay relative to control; conditions: HOP-62, 48 h, read-out: Activity; procedure, shortened: as §2
NCI-H226 = assay: Anticancer activity against human NCI-H226 cells assessed as cell growth at 10 uM after 48 hrs by sulforhodamine B assay relative to control; conditions: NCI-H226, 48 h, read-out: Activity; procedure, shortened: as §2
NCI-H23 = assay: Anticancer activity against human NCI-H23 cells assessed as cell growth at 10 uM after 48 hrs by sulforhodamine B assay relative to control; conditions: NCI-H23, 48 h, read-out: Activity; procedure, shortened: as §2
NCI-H322M = assay: Anticancer activity against human NCI-H322M cells assessed as cell growth at 10 uM after 48 hrs by sulforhodamine B assay relative to control; conditions: read-out: Activity; procedure, shortened: as §2
NCI-H460 = assay: Anticancer activity against human NCI-H460 cells assessed as cell growth at 10 uM after 48 hrs by sulforhodamine B assay relative to control; conditions: NCI-H460, 48 h, read-out: Activity; procedure, shortened: as §2
COLO 205 = assay: Anticancer activity against human COLO205 cells assessed as cell growth at 10 uM after 48 hrs by sulforhodamine B assay relative to control; conditions: COLO 205, 48 h, read-out: Activity; procedure, shortened: as §2
HCC 2998 = assay: Anticancer activity against human HCC2998 cells assessed as cell growth at 10 uM after 48 hrs by sulforhodamine B assay relative to control; conditions: HCC 2998, 48 h, read-out: Activity; procedure, shortened: as §2
HCT-15 = assay: Anticancer activity against human HCT15 cells assessed as cell growth at 10 uM after 48 hrs by sulforhodamine B assay relative to control; conditions: HCT-15, 48 h, read-out: Activity; procedure, shortened: as §2
KM12 = assay: Anticancer activity against human KM12 cells assessed as cell growth at 10 uM after 48 hrs by sulforhodamine B assay relative to control; conditions: KM12, 48 h, read-out: Activity; procedure, shortened: as §2
SW-620 = assay: Anticancer activity against human SW620 cells assessed as cell growth at 10 uM after 48 hrs by sulforhodamine B assay relative to control; conditions: SW-620, 48 h, read-out: Activity
Procedure, shortened: (§3)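 NCI-60 single-dose screen: compound added at 10 µM, cultures incubated 48 h. End point by sulforhodamine B protein-binding dye. Value reported as percent growth of treated cells relative to untreated control cells.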

SF-295 = assay: Anticancer activity against human SF295 cells assessed as cell growth at 10 uM after 48 hrs by sulforhodamine B assay relative to control; conditions: SF-295, 48 h, read-out: Activity; procedure, shortened: as §2
LOX IMVI [2] = assay: Anticancer activity against human LOXIMVI cells assessed as cell growth at 10 uM after 48 hrs by sulforhodamine B assay relative to control; conditions: read-out: Activity; procedure, shortened: as §2
MDA-MB-435 = assay: Anticancer activity against human MDA-MB-435 cells assessed as cell growth at 10 uM after 48 hrs by sulforhodamine B assay relative to control; conditions: MDA-MB-435, 48 h, read-out: Activity; procedure, shortened: as §2
SK-MEL-28 = assay: Anticancer activity against human SK-MEL-28 cells assessed as cell growth at 10 uM after 48 hrs by sulforhodamine B assay relative to control; conditions: SK-MEL-28, 48 h, read-out: Activity; procedure, shortened: as §2
UACC-257 = assay: Anticancer activity against human UACC257 cells assessed as cell growth at 10 uM after 48 hrs by sulforhodamine B assay relative to control; conditions: UACC-257, 48 h, read-out: Activity; procedure, shortened: as §3
OVCAR-4 = assay: Anticancer activity against human OVCAR4 cells assessed as cell growth at 10 uM after 48 hrs by sulforhodamine B assay relative to control; conditions: OVCAR-4, 48 h, read-out: Activity; procedure, shortened: as §2
NCI/ADR-RES = assay: Anticancer activity against human NCI/ADR-RES cells assessed as cell growth at 10 uM after 48 hrs by sulforhodamine B assay relative to control; conditions: read-out: Activity; procedure, shortened: as §2
SK-OV-3 = assay: Anticancer activity against human SKOV3 cells assessed as cell growth at 10 uM after 48 hrs by sulforhodamine B assay relative to control; conditions: SK-OV-3, 48 h, read-out: Activity; procedure, shortened: as §2
786-0 = assay: Anticancer activity against human 786-0 cells assessed as cell growth at 10 uM after 48 hrs by sulforhodamine B assay relative to control; conditions: 786-0, 48 h, read-out: Activity; procedure, shortened: as §2
CAKI-1 = assay: Anticancer activity against human Caki1 cells assessed as cell growth at 10 uM after 48 hrs by sulforhodamine B assay relative to control; conditions: CAKI-1, 48 h, read-out: Activity; procedure, shortened: as §2
SN12C = assay: Anticancer activity against human SN12C cells assessed as cell growth at 10 uM after 48 hrs by sulforhodamine B assay relative to control; conditions: read-out: Activity; procedure, shortened: as §2
MCF7 = assay: Anticancer activity against human MCF7 cells assessed as cell growth at 10 uM after 48 hrs by sulforhodamine B assay relative to control; conditions: MCF7, 48 h, read-out: Activity; procedure, shortened: as §2
T47D = assay: Anticancer activity against human T47D cells assessed as cell growth at 10 uM after 48 hrs by sulforhodamine B assay relative to control; conditions: read-out: Activity; procedure, shortened: as §3
MDA-MB-468 = assay: Anticancer activity against human MDA-MB-468 cells assessed as cell growth at 10 uM after 48 hrs by sulforhodamine B assay relative to control; conditions: MDA-MB-468, 48 h, read-out: Activity; procedure, shortened: as §2
[3] = read-out: LC50 (the source's name)

SMILES: C=C1CC[C@@H]2[C@](C)(COC(C)=O)[C@H](OC(C)=O)CC[C@@]2(C)[C@H]1CC(Nc1ccc(S(=O)(=O)Nc2ccc(Cl)nn2)cc1)C1=CCOC1=O (some centres undefined)
- GI50 (SNB-75): 1440 nM
- TGI (SNB-75): 5900 nM
- CC50 (SNB-75; [3]): 24300 nM
- GI50 (LOX IMVI [1]): 290 nM
- TGI (LOX IMVI [1]): 1190 nM
- CC50 (LOX IMVI [1]; [3]): 4170 nM
- GI50 (OVCAR-8): 1350 nM
- TGI (OVCAR-8): 3430 nM
- growth at 10 µM (K562): 6.81%
- growth at 10 µM (RPMI-8226): -19.2%
- growth at 10 µM (HOP-62): 47.9%
- growth at 10 µM (NCI-H226): -10%
- growth at 10 µM (NCI-H23): 58.2%
- growth at 10 µM (NCI-H322M): 57%
- growth at 10 µM (NCI-H460): 14.5%
- growth at 10 µM (COLO 205): 18%
- growth at 10 µM (HCC 2998): 88.5%
- growth at 10 µM (HCT-15): -18.4%
- growth at 10 µM (KM12): 27%
- growth at 10 µM (SW-620): -37.7%
- growth at 10 µM (SF-295): 92.8%
- growth at 10 µM (LOX IMVI [2]): -84.6%
- growth at 10 µM (MDA-MB-435): 8.13%
- growth at 10 µM (SK-MEL-28): 6.66%
- growth at 10 µM (UACC-257): 44%
- growth at 10 µM (OVCAR-4): 30.9%
- growth at 10 µM (NCI/ADR-RES): 16.7%
- growth at 10 µM (SK-OV-3): 86.1%
- growth at 10 µM (786-0): 58.8%
- growth at 10 µM (CAKI-1): 31.8%
- growth at 10 µM (SN12C): -27.6%
- growth at 10 µM (MCF7): 16.8%
- growth at 10 µM (T47D): 34.1%
- growth at 10 µM (MDA-MB-468): -32.3%
